# Measured values reported in ChEMBL document CHEMBL1132613 (J Med Chem, 1999).
# Key:
# Rattus norvegicus [1] = experiment: Percentage of animals failing to emit 50 lever presses within 15 min in LSD trained rats at a compound dose of 8.0 mg/kg; assay type: functional
# How it was run: (§1)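 Two-lever drug discrimination in male Sprague–Dawley rats (200–220 g at start), trained against saline on LSD tartrate (0.08 mg/kg), DOI HCl (0.4 mg/kg) or LY293284 (0.025 mg/kg). FR50 food-pellet reinforcement, levers counterbalanced, 15-min sessions at 22–24 °C. %D is the share of tested rats not completing 50 lever presses within 15 min.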
# Rattus norvegicus [2] = experiment: Percentage of animals failing to emit 50 lever presses within 15 min in […] trained rats at a compound dose of 2 mg/kg; assay type: functional; how it was run: as §1
# Rattus norvegicus [3] = experiment: Percentage of animals emitting >80% of lever presses in LSD trained rats at a compound dose of 25.3 uM/Kg; assay type: functional
# How it was run: (§2)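 Male Sprague–Dawley rats (200–220 g) in a two-lever, FR50 food-reinforced task. Rats were trained to discriminate saline from LSD tartrate (0.08 mg/kg), DOI HCl (0.4 mg/kg) or LY293284 (0.025 mg/kg) in 15-min sessions. %SDL is the share of rats making over 80% of presses on the drug lever. %D is the share failing to make 50 presses within 15 min. ED50 by Litchfield–Wilcoxon log-probit.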
# [4] = target: T1, 5-hydroxytryptamine receptor 2C (Homo sapiens, UniProt P28335); experiment: Compound was tested for the displacement of [125I]DOI from cloned human 5-hydroxytryptamine 2C receptor
# T1 sequence (P28335 whole entry): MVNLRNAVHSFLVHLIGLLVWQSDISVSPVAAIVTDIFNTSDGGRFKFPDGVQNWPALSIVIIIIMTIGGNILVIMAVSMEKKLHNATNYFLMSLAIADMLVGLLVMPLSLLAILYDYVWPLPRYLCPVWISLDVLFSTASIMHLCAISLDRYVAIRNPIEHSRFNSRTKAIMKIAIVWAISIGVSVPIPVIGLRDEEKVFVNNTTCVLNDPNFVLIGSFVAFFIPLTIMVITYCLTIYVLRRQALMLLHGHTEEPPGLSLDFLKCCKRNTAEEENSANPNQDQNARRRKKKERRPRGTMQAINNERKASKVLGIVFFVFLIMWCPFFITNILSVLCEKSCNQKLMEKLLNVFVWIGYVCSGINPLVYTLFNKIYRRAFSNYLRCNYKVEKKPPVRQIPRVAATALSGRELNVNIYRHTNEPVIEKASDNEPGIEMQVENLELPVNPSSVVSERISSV
# How it was run: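 Membranes from AV12 hamster fibroblasts stably expressing human 5-HT2A or 5-HT2C. [125I]DOI was about 0.07–0.15 nM final. Buffer was 50 mM Tris-HCl pH 7.4 with 10 μM pargyline, 9.75 mM MgCl2, 0.5 mM Na2-EDTA and 0.1% Na ascorbate. Incubation was 30 min at 37 °C with about 40 μg protein (2A) or 30 μg (2C). Nonspecific binding used 1 μM ketanserin (2A) or 10 μM mianserin (2C). Read by gamma counting; sigmoid nonlinear regression.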
# Rattus norvegicus [5] = experiment: Percentage of animals emitting >80% of lever presses in LSD trained rats at a compound dose of 50.6 uM/Kg; assay type: functional; how it was run: as §2
# Rattus norvegicus [6] = experiment: Percentage of animals emitting >80% of lever presses in LSD trained rats at a compound dose of 3.16 uM/Kg; assay type: functional; how it was run: as §2
# Rattus norvegicus [7] = experiment: Percentage of animals failing to emit 50 lever presses within 15 min in […] trained rats at a compound dose of 8 mg/kg; assay type: functional; how it was run: as §1
structure (smiles),measurement,setting,value
CN(C)CCc1c[nH]c2sccc12,D,Rattus norvegicus [1],0%
same,D,Rattus norvegicus [2],0%
same,SDL,Rattus norvegicus [3],9%
same,Ki,[4],102 nM
same,SDL,Rattus norvegicus [5],16.7%
same,SDL,Rattus norvegicus [6],7.7%
same,D,Rattus norvegicus [7],0%
